Only some compounds are listed: those with a hit (about 2.6% of all), similar ones and a draw of the others.
IMP-1 inh: inhibitors of Pseudomonas aeruginosa IMP-1 metallo-beta-lactamase; purified IMP-1, nitrocefin hydrolysis, epi-absorbance fluorescence; hit rate 0.45% among 290,000; inhibition, % at 5.6 µM;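 active = inhibition above the mean plus 3 SD of all compounds in the same screening run, cut at about 4.5% in these data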;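 also: 0% = IMP-1 with DMSO and 100% = DMSO wells lacking enzyme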
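Material – recombinant IMP-1 enzyme, purified · Amount – IMP-1 0.2 nM before substrate addition · Medium – HEPES buffer pH 7.1 with ZnSO4 and Brij 35 · Timing – 25 °C, 15 min preincubation, 25 min reaction · Measured by – plate fluorescence quenching by hydrolysis product, ex 480/em 530 nm · Read-out – percent enzyme inhibition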
RanGTP-Impb inh: inhibitors of RanGTP-importin-beta interaction, primary screen, biochemical, FRET, CFP-Ran, YFP-importin-beta, homogeneous. cell-free CFP-Ran/YFP-importin-beta FRET ratio. inhibition, % (no concentration beside the values). AID 2216. hit rate 1.1% among 300,000;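 active = more than half of the replicate wells show a fall in the fluorescence ratio signal beyond about 16%, limit read from the data, passing the limit was not always enough; inconclusive = exactly half of the replicate wells pass the set limit; inactive = fewer than half of replicates pass the limit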;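 also: 0% = DMSO wells and 100% = Ran loaded with GDP instead of GTP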
Runt-SMMHC FRET: blocks binding of human RUNX1 Runt domain to CBFb-SMMHC; Q01196+Q13951; Cerulean-Runt/Venus-CBFb-SMMHC FRET ratio 530/480, 1 h; inhibition, % at 20 µM; hit rate 0.74% among 220,000;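 active = mean inhibition across duplicate retests at 20 µM reaching about 50%, limit read from the data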;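 also: 0% = DMSO wells and 100% = wells with excess untagged CBFb-SMMHC; inhibitors lower the FRET ratio by blocking Runt binding to CBFb-SMMHC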
Target sequence (Q01196 whole entry, looked up, the tested form may be a part): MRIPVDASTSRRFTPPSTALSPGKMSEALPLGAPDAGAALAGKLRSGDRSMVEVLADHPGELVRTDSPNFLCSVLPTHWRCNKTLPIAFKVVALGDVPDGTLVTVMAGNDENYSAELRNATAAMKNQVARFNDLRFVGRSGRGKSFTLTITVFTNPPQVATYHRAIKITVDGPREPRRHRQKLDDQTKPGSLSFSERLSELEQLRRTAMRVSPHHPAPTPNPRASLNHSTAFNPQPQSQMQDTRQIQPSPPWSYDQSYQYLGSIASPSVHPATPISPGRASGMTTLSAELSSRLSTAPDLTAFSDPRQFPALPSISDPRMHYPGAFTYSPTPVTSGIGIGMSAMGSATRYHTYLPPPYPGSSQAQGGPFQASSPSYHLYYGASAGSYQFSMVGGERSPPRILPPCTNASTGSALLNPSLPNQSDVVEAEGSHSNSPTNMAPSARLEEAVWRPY
Target sequence (Q13951 whole entry, looked up, the tested form may be a part): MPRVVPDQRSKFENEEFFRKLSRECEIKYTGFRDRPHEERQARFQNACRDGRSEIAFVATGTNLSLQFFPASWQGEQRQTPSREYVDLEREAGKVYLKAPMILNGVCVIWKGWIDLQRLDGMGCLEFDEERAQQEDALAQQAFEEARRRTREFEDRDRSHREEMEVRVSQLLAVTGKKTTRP
VIM-2 inhibitor: blocks Pseudomonas aeruginosa VIM-2 metallo-beta-lactamase; purified VIM-2, nitrocefin hydrolysis, epi-absorbance fluorescence; inhibition, % at 5.6 µM; hit rate 0.89% among 290,000; AID 1527;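 active = inhibition above the mean of all tested compounds plus 3 SD, cutoff set per screening run, cut at about 7.5% in these data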;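 also: red hydrolysis product quenches plate fluorescence so inhibitors raise well fluorescence; 0% = enzyme with DMSO and 100% = DMSO without enzyme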
Runt-CBFb FRET: inhibitors of human RUNX1 Runt domain binding to CBFb; Q01196+Q13951; Cerulean-Runt/Venus-CBFb FRET ratio 530/480, 1 h; inhibition, % at 20 µM; hit rate 0.46% among 220,000;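 active = inhibition over about 50% at 20 µM in the single-dose screen, limit read from the data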;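 also: 0% = DMSO wells and 100% = excess unlabeled CBFb competitor control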
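Assay system: Cerulean-tagged RUNX1 Runt domain (FRET donor) fusion protein / Amount: 100 nM each of Venus-CBFb and Cerulean-Runt domain / Medium: Tris buffer pH 7.5 with salts and BSA / Also added: Venus-CBFb 100 nM / Schedule: 1 h complex formation plus 1 h compound treatment, room temperature / Signal: FRET fluorescence / Read-out: loss of energy transfer signal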
* marks the source's active call; other numbers are inactive results; ? = inconclusive; . = no result given.

SMILES	IMP-1 inh	RanGTP-Impb inh	Runt-SMMHC FRET	VIM-2 inhibitor	Runt-CBFb FRET
COc1cccc(C(=O)Nc2nc3c(s2)CN(C)CC3)c1	-1.8	9.4	86.8*	-0.5	.
O=c1cc(N2CCc3ccccc3C2)[nH]c(=O)n1Cc1ccc(F)cc1	-4.5	80.1*	16.1	-2.0	1.7
Cc1ccc(C)c(C(=O)Nc2ccncc2)c1	0.8	2.6	.	0.3	.
CCOC(=O)c1c(-c2ccccc2)oc2ccc(OCC(O)CN(C)C)cc12 (stereo not drawn)	-3.1	-2.7	.	8.9*	.
CCCc1nc2c(=O)n(C)c(=O)[nH]c2n1C	-5.2	108.3*	113.8*	-1.0	121.6*
Cc1cc([N+](=O)[O-])nn1CC(=O)NCc1nc2ccccc2[nH]1	-1.6	173.6*	-0.5	1.3	1.0
S=C(Nc1ccc2nc(-c3ccccn3)c(-c3ccccn3)nc2c1)N1CCCCC1	-1.7	.	.	-2.0	.
CC(C)=CCN1CCN(Cc2c[nH]c3ccccc23)CC1CCO (stereo not drawn)	-4.6	-1.8	.	-2.5	.
Cc1ccc(C2C3=C(CCCC3=O)Nc3[nH]c(=S)[nH]c(=O)c32)cc1 (stereo not drawn)	-2.4	2.8	60.1*	-4.6	48.0
CN(C)S(=O)(=O)c1ccc2c(c1)Cc1cc(S(=O)(=O)N(C)C)ccc1-2	-3.1	?	.	-1.5	.
Cc1ccc(-n2c(-c3cc(C)n(C)n3)n[nH]c2=S)cc1	-2.2	4.0	12.2	-3.0	5.2
O=C(C1CC(=O)N(c2ccc(Cl)cc2)C1)N1CCN(Cc2ccc3c(c2)OCO3)CC1 (stereo not drawn)	-2.1	1.0	.	-1.5	.
Cc1cccc(-n2c(O)c(C=Nc3ccccc3O)c3ccccc3c2=O)n1	-1.8	30.2*	7.3	-3.6	0.6
CN1C2=C(C(=O)CC(C)(C)C2)C(c2cccs2)C2=C1CC(C)(C)CC2=O	.	60.5*	.	.	.
Cc1ccc(S(=O)(=O)NCc2cccnc2)cc1C(=O)NC1CCCCC1	.	1.0	.	.	.
COC(=O)c1ccc(CN(c2ccc(C(=O)O)c(O)c2)S(=O)(=O)c2ccc(Cl)c([N+](=O)[O-])c2)cc1	-0.2	7.0	.	-0.1	.
COC(=O)C1=CN(C(C)C)C=C(C(=O)OC)C1c1cc(Br)c(OC)c(OC)c1	-2.4	59.3*	75.1*	-2.4	114.5*
COc1ccc(CN(C(=O)Cc2c[nH]c3ccccc23)C(C(=O)NC2CCCCC2)c2ccc(C)o2)cc1 (stereo not drawn)	49.4*	1.5	2.5	-2.2	0.7
CCN1C(=O)c2cccc3c(S(=O)(=O)Nc4c(C)n(C)n(-c5ccccc5)c4=O)ccc1c23	1.0	3.5	-0.6	-1.8	-0.8
CCn1c(SC)nnc1-c1nn(-c2ccccc2)ccc1=O	1.1	-0.4	5.1	0.5	-3.1
CCN1CC2=C(OC(N)=C(C#N)C2c2ccccc2)/C(=C\c2ccccc2)C1 (stereo not drawn)	1.1	20.7*	0.7	-0.7	4.3
O=C(CSc1nc2ccccc2s1)Nc1ccc(Cl)c(C(=O)O)c1	-2.3	3.4	16.6	-3.2	16.1
CC1(C)CC(=O)C=C(Nc2ccc3c(c2)OCCO3)C1	-0.9	25.8*	-2.7	0.9	-2.8
CC1CC(C)CN(CCCNC(=O)C2CCCN(S(=O)(=O)N3CC(C)CC(C)C3)C2)C1 (stereo not drawn)	-3.8	0.6	.	-0.3	.
CC(=O)N1C(C)(C)CC(=NOS(=O)(=O)c2ccccc2)CC1(C)C	-2.0	.	-0.5	-2.5	-0.5
SMILES	IMP-1 inh	RanGTP-Impb inh	Runt-SMMHC FRET	VIM-2 inhibitor	Runt-CBFb FRET
O=c1ccc(-c2ccccc2)nn1Cc1ccccc1	-3.0	4.9	.	-1.8	.
COC(=O)N/N=C/c1cc(C)n(-c2ccccc2)c1C	-1.8	-4.3	3.8	-4.0	-0.6
Cc1cccc(-n2c(-c3csc(C)c3)n[nH]c2=S)c1	-2.6	4.1	27.4	7.7*	-34.4
Cc1cc2nn(-c3cccc4ccccc34)nc2cc1NC(=O)c1cccs1	-1.0	7.1	0.7	-3.4	2.8
CC(=O)c1ccc(OCCCC(=O)N2CCN(S(=O)(=O)c3ccc(C(C)C)cc3)CC2)cc1	.	1.8	.	.	.
CC(C)OC(=O)c1cccc2c1C(=O)c1ccccc1-2	-0.9	-0.1	-3.5	10.2*	-0.1
O=C(O)c1c(C(=O)O)c(-c2ccc(F)cc2)n2c1CCC2	1.4	-2.5	.	10.6*	.
N=c1c(C(=O)NC2CCCC2)cc2c(=O)n3ccccc3nc2n1CCCN1CCOCC1	-4.4	139.7*	.	2.3	.
NNC(=O)c1ccc2[nH]c3c(c2c1)CCCC3	-2.4	-2.3	4.3	-1.0	0.8
O=c1c(O)c(-c2cccs2)oc2ccc(Cl)cc12	0.2	18.3*	57.5*	2.3	6.7
CN(C)c1ccnc2sc3c(SCc4ccc(Cl)cc4)ncnc3c12	-2.4	-2.1	2.6	-2.4	-5.3
CSc1nnc(-c2ccc(NC(N)=S)cc2)o1	4.6*	0.9	-2.3	1.2	1.1
Cc1ccc(C)c(OCCn2cc(/C=C(\C#N)C(=O)NCc3ccco3)c3ccccc32)c1	-0.1	4.4	63.1*	-2.4	18.9
Cc1cccc(-c2nc(NCCCN3CCOCC3)c3ccccc3n2)c1	-4.0	-4.9	-0.2	7.7*	1.3
COc1ccc(CCn2c(=N)c(C(=O)NC3CCCC3)cc3c(=O)n4cccc(C)c4nc32)cc1	-3.4	?	.	3.6	.
C=CCN(CC=C)c1nc2ccccc2nc1C(C#N)C(=O)OC(C)C (stereo not drawn)	-1.2	28.7*	114.9*	-1.0	16.2
CCN=C1S/C(=C/c2ccc(-c3ccc(F)cc3)o2)C(=O)N1CC	-3.2	10.1	.	-1.7	.
Cc1cc(C)c(O)c(NC(=S)NC(=O)Cc2ccccc2)c1	-0.3	1.8	.	0.1	.
CSc1sc(-c2ccnc(SCC(=O)C(C)(C)C)n2)c2c1C(=O)CC(C)(C)C2	13.6*	2.6	-1.3	3.6	21.7
CCOc1cc(/C=N/Nc2nn3cnnc3c3ccccc23)ccc1O	-4.2	?	-1.6	5.2	0.2
COc1cc(/C=C2/SC(=S)N(Cc3ccccc3)C2=O)ccc1O	4.7*	-5.3	.	2.8	.
CC(=O)OCC(=O)NCc1ccc2c(c1)OCO2	-2.7	-6.0	68.5	-0.4	87.3*
O=C(NC1CCCc2c1cnn2-c1ccc(F)cc1F)c1ccccc1N1CCOCC1 (stereo not drawn)	0.1	3.6	.	-0.3	.
CCc1ccc(-c2cn3nc(C)c(C)nc3n2)cc1	-2.8	106.7*	74.3	0.7	.
O=C1C=C(Nc2cccc(O)c2)CC(c2ccco2)C1 (stereo not drawn)	1.5	64.2*	-8.1	-1.0	0.6
CCOc1ccccc1C1C(C#N)=C(N)SC(N)=C1C#N	-1.1	11.4	42.8	-2.4	13.0
Cc1nn(CCCC(=O)NCCCN2CCN(C)CC2)c(=O)c2c1sc1ccccc12	-1.6	1.2	.	11.5*	.
O=C(Cc1ccc(S(=O)(=O)N2CCOCC2)s1)Nc1ccccc1N1CCCC1	0.9	18.8*	.	0.7	.

Assay outcomes as filed in PubChem BioAssay.
